Active and inactive are the calls of the source. The rule behind the calls is not given here.
What was measured:
Cannabinoid receptor 2 [1] = molecular target: T1, Cannabinoid receptor 2 (Homo sapiens, UniProt P34972); experiment: Displacement of [3H]-CP55,940 from human CB2 receptor expressed in CHO membranes after 1 hr by liquid scintillation counting; type: cell membranes
Method in brief: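 0.5 nM [3H]-CP-55,940 on 6 µg hCB2-CHO membranes in 20 mM Hepes, 5 mM MgCl2, 1 mM EDTA, 0.3% BSA, pH 7.4, 1 h at 30 °C. Filtered over GF/C and counted by scintillation. Nonspecific binding with 5 µM (R)-(+)-WIN 55,212-2; DMSO <0.1%. Screened first at 10 µM; Ki by nonlinear regression of competition curves where displacement >60%; ≥4 experiments in duplicate.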

Homo sapiens = species on record: Homo sapiens; experiment: Selectivity ratio of Ki for human CB1 receptor expressed in CHO membranes to Ki for human CB2 receptor expressed in CHO membranes; type: cell membranes
Cannabinoid receptor 2 [2] = molecular target: T1, Cannabinoid receptor 2; experiment: Agonist activity at human CB2 receptor expressed in CHO membranes assessed as [35S]-GTPgammaS binding after 1 hr; type: functional, cell membranes
Method in brief: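 hCB2-CHO membranes (10 µg protein) in 20 mM Hepes, 10 mM MgCl2, 100 mM NaCl, 0.1% BSA, pH 7.4, with 30 µM GDP. Started with 0.1 nM [35S]-GTPγS (final) and run 1 h at 30 °C, then filtered and counted. Nonspecific binding taken with 100 µM Gpp(NH)p; basal activity set at 100%. EC50 and Emax by nonlinear regression, ≥4 experiments in duplicate.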

Cannabinoid receptor 1 = Cannabinoid receptor 1 (Homo sapiens, UniProt P21554); experiment: Displacement of [3H]-SR141716A from human CB1 receptor expressed in CHO membranes after 1 hr by liquid scintillation counting; type: cell membranes
HT-29 = experiment: Antiproliferative activity against human HT-29 cells at 10 uM after 72 hrs by MTS assay; type: cell-based; conditions: ht-29, 72 h
Method in brief: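 HT29 cells grown in DMEM-Glutamax with 10% FBS and penicillin/streptomycin, 37 °C, 5% CO2. Plated at 3000 cells/well in triplicate, left 24 h, then exposed to 10 µM compound (<0.1% DMSO) for 72 h. Growth read by colorimetric MTS reduction to formazan, given as % proliferation inhibition; ≥4 experiments in duplicate.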

Mus musculus [3] = experiment: Anticolitis activity in DSS-induced acute colitis C57/Bl6 mouse model assessed as effect on TNF-alpha levels at 10 mg/kg, ip qd for 7 days measured after 7 days by RT-PCR analysis relative to vehicle-treated control; type: functional, organism-based; design: dose 10 mg/kg
Mus musculus [4] = experiment: Anticolitis activity in DSS-induced acute colitis C57/Bl6 mouse model assessed as reduction in disease activity index at 10 mg/kg, ip qd for 7 days measured after 7 days relative to vehicle-treated control; type: functional, organism-based; design: dose 10 mg/kg
Mus musculus [5] = experiment: Toxicity in DSS-induced acute colitis C57/Bl6 mouse model assessed as rovert reactions at 10 mg/kg, ip qd for 7 days measured after 7 days; type: organism-based; design: dose 10 mg/kg, route intraperitoneal; conditions: in vivo, 168 h
Mus musculus [6] = experiment: Anticolitis activity in DSS-induced acute colitis C57/Bl6 mouse model assessed as reduction in ratio of Kc mRNA to POLR2A mRNA level at 10 mg/kg, ip qd for 7 days measured after 7 days by RT-PCR analysis (reference value: 68.9 +/-9.8 no unit ); type: functional; conditions: route intraperitoneal
Mus musculus [7] = experiment: Anticolitis activity in DSS-induced acute colitis C57/Bl6 mouse model assessed as change in body weight at 10 mg/kg, ip qd for 7 days measured after 7 days (reference value: 83.1 +/- 2.2 %); type: functional; conditions: route intraperitoneal
Mus musculus [8] = experiment: Anticolitis activity in DSS-induced acute colitis C57/Bl6 mouse model assessed as reduction in colon inflammation at 10 mg/kg, ip qd for 7 days measured after 7 days by histological analysis relative to vehicle-treated control; type: functional, organism-based; design: dose 10 mg/kg
Method in brief: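 In DSS-colitic male C57BL6 mice given 10 mg/kg ip daily for 7 days in cyclodextrin vehicle, May-Grünwald-Giemsa-stained distal colon sections were scored for inflammatory infiltrate (0–3) and tissue damage (0–3), n = 10.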

Mus musculus [9] = experiment: Anticolitis activity in DSS-induced acute colitis C57/Bl6 mouse model assessed as increase in colon length at 10 mg/kg, ip qd for 7 days measured after 7 days (reference value: 4.6 +/- 0.2 cm); type: functional; conditions: route intraperitoneal
Mus musculus [10] = experiment: Anticolitis activity in DSS-induced acute colitis C57/Bl6 mouse model assessed as reduction in ratio of IL-1beta mRNA to POLR2A mRNA level at 10 mg/kg, ip qd for 7 days measured after 7 days by RT-PCR analysis (reference value: 105.1 +/-17.0 no unit ); type: functional; conditions: route intraperitoneal

Sequence of Cannabinoid receptor 1 (P21554 whole entry, looked up): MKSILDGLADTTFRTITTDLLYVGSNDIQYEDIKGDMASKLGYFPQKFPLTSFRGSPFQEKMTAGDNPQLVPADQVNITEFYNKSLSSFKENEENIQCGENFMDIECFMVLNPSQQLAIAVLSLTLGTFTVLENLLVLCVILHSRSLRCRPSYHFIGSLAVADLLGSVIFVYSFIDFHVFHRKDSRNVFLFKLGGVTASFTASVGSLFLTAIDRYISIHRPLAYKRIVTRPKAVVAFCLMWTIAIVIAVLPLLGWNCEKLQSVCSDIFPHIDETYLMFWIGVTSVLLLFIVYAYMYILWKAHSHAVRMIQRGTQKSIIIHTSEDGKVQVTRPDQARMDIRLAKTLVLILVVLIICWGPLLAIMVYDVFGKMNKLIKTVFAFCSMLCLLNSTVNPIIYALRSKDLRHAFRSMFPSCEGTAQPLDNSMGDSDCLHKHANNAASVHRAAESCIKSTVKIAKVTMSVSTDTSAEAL
T1 sequence (P34972 whole entry): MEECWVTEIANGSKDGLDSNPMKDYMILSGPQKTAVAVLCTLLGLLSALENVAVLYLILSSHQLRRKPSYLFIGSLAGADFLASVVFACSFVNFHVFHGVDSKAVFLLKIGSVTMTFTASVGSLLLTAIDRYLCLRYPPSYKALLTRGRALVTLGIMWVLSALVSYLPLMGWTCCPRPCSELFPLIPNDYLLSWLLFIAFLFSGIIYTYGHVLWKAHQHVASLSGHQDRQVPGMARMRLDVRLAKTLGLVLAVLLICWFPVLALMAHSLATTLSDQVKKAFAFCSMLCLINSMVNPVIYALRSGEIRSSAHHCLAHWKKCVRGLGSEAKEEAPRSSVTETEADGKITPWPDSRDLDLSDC

For CCCCCOc1cccc(-c2cc(C(=O)NC34CC5CC(CC(C5)C3)C4)no2)c1, the Ki (Cannabinoid receptor 2 [1]) was over 1000 nM.
Molecule CCCCOc1ccccc1-c1cc(C(=O)NC23CC4CC(CC(C4)C2)C3)no1 has a Ki (Cannabinoid receptor 2 [1]) of 369 nM, a Ratio Ki (Homo sapiens) of over 8 and an EC50 (Cannabinoid receptor 2 [2]) of 2.88 nM. The Ki (Cannabinoid receptor 1) was over 3000 nM and the Activity (HT-29) was 2%.
CCCCCOc1ccccc1-c1cc(C(=O)Nc2cccc3ccccc23)no1 gave a Ki (Cannabinoid receptor 2 [1]) of over 1000 nM.
With O=C(NCC12CC3CC(CC(C3)C1)C2)c1cc(-c2ccccc2)on1 the Ki (Cannabinoid receptor 2 [1]) was over 1000 nM.
CCCCCCCCOc1ccccc1-c1cc(C(=O)NC23CC4CC(CC(C4)C2)C3)no1 gave a Ki (Cannabinoid receptor 2 [1]) of over 1000 nM.
For CCCCCOc1ccccc1-c1cc(C(=O)NC2CC2)no1, the Ki (Cannabinoid receptor 2 [1]) was over 1000 nM.
Work on O=C(NC1C2CC3CC(C2)CC1C3)c1cc(-c2ccccc2)on1 (stereo unspecified) yielded a Ki (Cannabinoid receptor 2 [1]) of over 1000 nM.
For CCCCCOc1ccccc1-c1cc(C(=O)NC2C3CC4CC(C3)CC2C4)no1 (stereo unspecified), the Ki (Cannabinoid receptor 2 [1]) was 60.1 nM, the Ratio Ki (Homo sapiens) was over 49 and the EC50 (Cannabinoid receptor 2 [2]) was 14.8 nM. For the same molecule, the Ki (Cannabinoid receptor 1) was over 3000 nM and the Activity (HT-29) was 0%.
CCCCCOc1ccccc1-c1cc(C(=O)NC2CCCCCCC2)no1 gave a Ki (Cannabinoid receptor 2 [1]) of 73.5 nM, a Ratio Ki (Homo sapiens) of over 40 and an EC50 (Cannabinoid receptor 2 [2]) of 1.8 nM. The Ki (Cannabinoid receptor 1) was over 3000 nM and the Activity (HT-29) was 17%.
Work on CCCCCCOc1ccccc1-c1cc(C(=O)NC23CC4CC(CC(C4)C2)C3)no1 yielded a Ki (Cannabinoid receptor 2 [1]) of 30.5 nM, a Ratio Ki (Homo sapiens) of over 98 and an EC50 (Cannabinoid receptor 2 [2]) of 3.4 nM. The Ki (Cannabinoid receptor 1) was over 3000 nM and the Activity (HT-29) was 17%.
CCCCCOc1ccc(-c2cc(C(=O)NC34CC5CC(CC(C5)C3)C4)no2)cc1 was tested, and the Ki (Cannabinoid receptor 2 [1]) was over 1000 nM.
CCCCCOc1ccccc1-c1cc(C(=O)NN2CCCCC2)no1 was tested, and the Ki (Cannabinoid receptor 2 [1]) was 600 nM.
For CCCCCOc1ccccc1-c1cc(C(=O)NC2CCC2)no1, the Ki (Cannabinoid receptor 2 [1]) was 412 nM, the Ratio Ki (Homo sapiens) was over 2 and the EC50 (Cannabinoid receptor 2 [2]) was 4.4 nM. It also gave a Ki (Cannabinoid receptor 1) of over 1000 nM and an Activity (HT-29) of 46%.
Work on COc1ccccc1-c1cc(C(=O)NC23CC4CC(CC(C4)C2)C3)no1 yielded a Ki (Cannabinoid receptor 2 [1]) of 70.1 nM, a Ratio Ki (Homo sapiens) of over 42 and an EC50 (Cannabinoid receptor 2 [2]) of 2.56 nM. The Ki (Cannabinoid receptor 1) was over 3000 nM.
Work on CCCCCCCOc1ccccc1-c1cc(C(=O)NC23CC4CC(CC(C4)C2)C3)no1 yielded a Ki (Cannabinoid receptor 2 [1]) of over 1000 nM.
CCCCCOc1ccccc1-c1cc(C(=O)NC23CC4CC(CC2C4)C3)no1 was tested, and the Activity (Mus musculus [3]) was “inactive”, the Ki (Cannabinoid receptor 2 [1]) was 9 nM and the Ratio Ki (Homo sapiens) was over 111. The Activity (Mus musculus [4]) was “Active”, the EC50 (Cannabinoid receptor 2 [2]) was 4.8 nM and the Ki (Cannabinoid receptor 1) was over 1000 nM. For the same molecule, the Activity (Mus musculus [5]) was “Non-toxic”, the Ratio (Mus musculus [6]) was 11.5 and the Activity (Mus musculus [7]) was 92.8%. For the same molecule, the Activity (HT-29) was 20%, the Activity (Mus musculus [8]) was “Active” and the Activity (Mus musculus [9]) was 5.6 cm. The Ratio (Mus musculus [10]) was 19.9.
In the case of CCCCCOc1ccccc1-c1cc(C(=O)N(CC(C)C)CC(C)C)no1, the Ki (Cannabinoid receptor 2 [1]) is reported as 22.1 nM and the Ki (Cannabinoid receptor 1) is reported as 33 nM.
With O=C(NC12CC3CC(CC(C3)C1)C2)c1cc(-c2ccccc2)on1 the Ki (Cannabinoid receptor 2 [1]) was over 1000 nM.
CCCCCOc1ccccc1-c1cc(C(=O)NC23CC4CC(CC(C4)C2)C3)no1 was tested, and the Ki (Cannabinoid receptor 2 [1]) was 36 nM, the Ratio Ki (Homo sapiens) was over 83 and the EC50 (Cannabinoid receptor 2 [2]) was 2.9 nM. It also gave a Ki (Cannabinoid receptor 1) of over 3000 nM and an Activity (HT-29) of 0%.
CCCCCOc1ccccc1-c1cc(C(=O)Nc2nnc(C)s2)no1 showed a Ki (Cannabinoid receptor 2 [1]) of over 3000 nM.
In the case of CCCCCOc1ccccc1-c1cc(C(=O)NCc2ccccc2)no1, the Ki (Cannabinoid receptor 2 [1]) is reported as over 3000 nM.
For CCCCCOc1ccccc1-c1cc(C(=O)Nc2ccccc2)no1, the Ki (Cannabinoid receptor 2 [1]) was over 1000 nM.
With CCOc1ccccc1-c1cc(C(=O)NC23CC4CC(CC(C4)C2)C3)no1 the Ki (Cannabinoid receptor 2 [1]) was over 1000 nM.
With CCCCCOc1ccccc1-c1cc(C(=O)NC2CCCC2)no1 the Ki (Cannabinoid receptor 2 [1]) was 60.9 nM, the Ratio Ki (Homo sapiens) was over 16 and the EC50 (Cannabinoid receptor 2 [2]) was 2.1 nM. It also gave a Ki (Cannabinoid receptor 1) of over 1000 nM and an Activity (HT-29) of 13%.
For CCCCCOc1ccccc1-c1cc(C(=O)NC2CCCCCC2)no1, the Activity (Mus musculus [3]) was “inactive”, the Ki (Cannabinoid receptor 2 [1]) was 60.8 nM and the Ratio Ki (Homo sapiens) was over 49. For the same molecule, the Activity (Mus musculus [4]) was “Active”, the EC50 (Cannabinoid receptor 2 [2]) was 11.1 nM and the Ki (Cannabinoid receptor 1) was over 3000 nM. For the same molecule, the Activity (Mus musculus [5]) was “Non-toxic”, the Ratio (Mus musculus [6]) was 12.3 and the Activity (Mus musculus [7]) was 91.8%. The Activity (HT-29) was 34%, the Activity (Mus musculus [8]) was “Active” and the Activity (Mus musculus [9]) was 5.4 cm. The Ratio (Mus musculus [10]) was 13.2.
In the case of CCCOc1ccccc1-c1cc(C(=O)NC23CC4CC(CC(C4)C2)C3)no1, the Ki (Cannabinoid receptor 2 [1]) is reported as 79.6 nM, the Ratio Ki (Homo sapiens) is reported as over 12 and the EC50 (Cannabinoid receptor 2 [2]) is reported as 2.21 nM. The Ki (Cannabinoid receptor 1) was over 1000 nM and the Activity (HT-29) was 8%.
With CCCCCOc1ccccc1-c1cc(C(=O)NC2CCCCC2)no1 the Ki (Cannabinoid receptor 2 [1]) was 22.8 nM, the Ratio Ki (Homo sapiens) was over 131 and the EC50 (Cannabinoid receptor 2 [2]) was 1.9 nM. The Ki (Cannabinoid receptor 1) was over 3000 nM and the Activity (HT-29) was 37%.

Source: ChEMBL document CHEMBL2413003, “3-Carboxamido-5-aryl-isoxazoles as new CB2 agonists for the treatment of colitis” (Bioorg Med Chem, 2013)
